Bioassay records as filed in PubChem BioAssay.
tolC growth inh = growth inhibitors of E. coli BW25113 tolC mutant; 65,000 compounds, 2.2% hits; OD615; AID 573; growth inhibition, % at 10 µM (by protocol);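 active = growth inhibition at or above a cutoff equal to the mean over every tested compound plus 3 SD, cut at about 60% in these data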;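 note: growth measured after 20 h incubation at 37 °C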
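Assay system: tolC-deleted E. coli BW25113. Medium: kanamycin-containing LB broth (50 µg/mL). Dosing: 10 µM final, single dose. Timing: bacterial growth with compound for 20 h at 37 °C. Detection: A615 absorbance measurement. Read-out basis: growth inhibition in percent.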
CYP2C19 activ = cytochrome P450 2C19 (human) activation; P33261; activation factor at 5 µM; recombinant CYP2C19, luciferin-H EGE luminescence; hits give high values; 0 = fully inhibited enzyme, 1 = untreated enzyme; 96,000 tested, under 10 active; AID 1025;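 active = activation factor of at least 2 at 5 µM in the primary screen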;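 note: 0 = wells with 2.5 mM tranylcypromine and 1 = vehicle-only wells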
CYP2C9 act = increases human cytochrome P450 2C9 activity | recombinant CYP2C9, luciferin-H conversion, luminescence; hits give high values; factor 1 = untreated enzyme, 0 = blocked | activation factor at 5 µM | 96,000 compounds, 1.4% hits;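 active = activation factor of 2 or more for CYP2C9 at a 5 µM dose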;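 note: 0 = sulfaphenazole-blocked wells and 1 = vehicle-only wells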
Target sequence (P11712 whole entry, looked up): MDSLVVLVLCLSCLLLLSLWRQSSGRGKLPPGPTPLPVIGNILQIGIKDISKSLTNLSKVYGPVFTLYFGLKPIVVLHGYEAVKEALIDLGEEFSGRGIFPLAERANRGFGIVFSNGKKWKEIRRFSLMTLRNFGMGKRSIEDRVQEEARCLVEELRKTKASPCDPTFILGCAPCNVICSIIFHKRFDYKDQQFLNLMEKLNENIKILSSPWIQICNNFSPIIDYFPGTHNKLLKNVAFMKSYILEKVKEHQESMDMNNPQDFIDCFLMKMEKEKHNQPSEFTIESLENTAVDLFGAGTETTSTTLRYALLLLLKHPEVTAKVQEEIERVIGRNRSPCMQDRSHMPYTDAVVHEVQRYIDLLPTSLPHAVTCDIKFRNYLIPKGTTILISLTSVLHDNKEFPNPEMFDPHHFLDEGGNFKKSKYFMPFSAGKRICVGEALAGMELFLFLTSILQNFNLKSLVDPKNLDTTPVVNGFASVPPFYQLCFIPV
CYP2C9 inhib = blocks human cytochrome P450 2C9. 96,000 compounds, 20% hits. inhibition, % at 5 µM. CYP2C9 Supersomes, luciferin-H conversion, luminescence. AID 777;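 active = blocking of liver enzyme CYP2C9 beyond about 50% at 5 µM, limit read from the data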
Ecoli WT expand = blocks growth of wild type E. coli BW25113; OD600 absorbance; 98,000 compounds, 0.15% hits; growth inhibition, % at 100 µM; AID 710;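 active = growth inhibition above about 50% at one test dose, limit read from the data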;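 note: growth measured after 20 h incubation at 37 °C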
CYP2C19 inh = inhibitors of human CYP2C19; CYP2C19 Supersomes, luciferin-H EGE luminescence, 30 min; inhibition, % at 5 µM; 96,000 compounds, 21% hits; AID 778;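 active = CYP2C19 inhibition above a set limit at 5 µM in the primary screen, cut at about 50% in these data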;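 note: plate controls were negative control wells for no effect and 2.5 mM tranylcypromine positive control for full effect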
An asterisk follows results filed as active; x = no result given. Hits are enriched below; roughly 29% of the tested compounds scored in any of these assays.

SMILES | tolC growth inh | CYP2C19 activ | CYP2C9 act | CYP2C9 inhib | Ecoli WT expand | CYP2C19 inh
O=C(COc1ccc(Cl)cc1)N/N=C/CCc1ccccc1 | x | 0.5 | 1 | 0 | 12 | 52*
Cc1cc2cc(C(c3nnnn3Cc3ccco3)N3CCc4ccccc4C3)c(=O)[nH]c2cc1C (stereo not given) | 49 | 1 | 0.9 | 8 | -9 | 4
O=C(c1cccs1)N(Cc1ccco1)C1CCS(=O)(=O)C1 (stereo not given) | -12 | 0.4 | 1.1 | -5 | 0 | 56*
CCCNc1cc(C)oc(=O)c1C(=O)CCC | x | 0.8 | 2* | -100 | 9 | 25
CCn1cc(S(=O)(=O)CC(=O)Nc2cc(C)ccc2C)c2ccccc21 | 6 | 0 | 1.8 | -80 | 1 | 96*
Cc1sc(NC(=O)c2cccs2)c(C(N)=O)c1C | 7 | 0.3 | 0.2 | 81* | -6 | 66*
COC(=O)c1cccc(OC(N)=O)c1 | -5 | 0.8 | 1.2 | -25 | -1 | 18
O=C1CCCN1CN(C(=O)c1ccccc1)c1ccc(F)cc1 | -15 | 1.1 | 1.1 | -6 | -1 | -13
CCCC(c1nnnn1CCc1ccccc1)N1CCN(C2CCCC2)CC1 (stereo not given) | -12 | 0.9 | 0.9 | 6 | -5 | 6
O=C(CSc1ncn[nH]1)NC1CC2CCC1C2 (stereo not given) | -13 | 0.5 | 1 | 1 | 1 | 53*
Cc1cc(C)nc(N2CCCC(C(=O)NCCC3=CCCCC3)C2)n1 (stereo not given) | -2 | 0.3 | 1.6 | -60 | -7 | 73*
COc1ccc(N(CC(=O)Nc2cccc(C)c2)S(=O)(=O)c2c(C)n[nH]c2C)cc1 | -2 | 0 | 0.2 | 79* | 6 | 95*
O=C(c1cccc2c1C(=O)N(Cc1cccnc1)C2)N1CCN(c2ccccc2)CC1 | -16 | 0.8 | 1 | 0 | -2 | 23
Cc1nn(CCCC(=O)Nc2sc3c(c2C#N)CCC3)c(C)c1[N+](=O)[O-] | x | 0.7 | 0.6 | 41 | 4 | 30
O=C(Nc1nc2ccccc2n1CCOc1ccccc1)c1ccco1 | -8 | 0.4 | 0.6 | 38 | -2 | 58*
OCCN(Cc1ccccc1)Cc1ccc(C(F)(F)F)cc1 | x | 0 | 0.5 | 50* | 14 | 95*
Cc1cc(C)cc(N(CC(=O)NC2CCCCC2)C(=O)CCC(=O)Nc2cc(C)ccn2)c1 | -4 | 0.5 | 0.5 | 46 | x | 46
O=C(NCc1cccnc1)C1CCCCN1S(=O)(=O)c1ccc(F)cc1 (stereo not given) | -10 | 0.2 | 0.7 | 29 | 3 | 80*
O=C(c1c(Cl)nc2sccn12)N(C(=O)c1c(Cl)nc2sccn12)c1ccc(Cl)cn1 | 13 | 0 | 0 | 100* | -9 | 100*
Fc1ccc(CN2CCCCCCC2)cc1F | -15 | 0.7 | 0.9 | 6 | 4 | 27
Cc1nn(C)c(C)c1NC(=O)CN1CCC(O)(c2ccc3c(c2)OCO3)CC1 | -27 | 1.1 | 1.1 | -7 | 4 | -7
CS(=O)(=O)N(CC(=O)Nc1cc(Cl)ccc1Cl)c1ccccc1 | x | 0.6 | 0.4 | 65* | -5 | 36
COc1ccc(/C=C(/C(=O)c2ccc(Cl)cc2Cl)n2cncn2)cc1 | x | 0.2 | 0.1 | 91* | 5 | 77*
CCOC(=O)C1=C(CSc2nc(CC)c(C)cc2C#N)OC(N)=C(C#N)C1c1ccccc1 (stereo not given) | x | 0.5 | 0.3 | 68* | 0 | 49
CCCCOC(=O)C1=C(C)Nc2ncnn2C1c1cc(OC)c(OC)cc1OC (stereo not given) | -4 | 1 | 0.6 | 38 | 6 | -3
SMILES | tolC growth inh | CYP2C19 activ | CYP2C9 act | CYP2C9 inhib | Ecoli WT expand | CYP2C19 inh
Cc1ccc2c(CC(=O)OC3CCOC3=O)coc2c1 (stereo not given) | 2 | 0.6 | 0.8 | 18 | -3 | 37
COc1cccc(N2CCN(c3ncnc4c3[nH]c3ccc(F)cc34)CC2C)c1 (stereo not given) | -1 | 0.4 | 0.4 | 60* | -14 | 59*
COc1ccc2nc(NC(=O)CN(c3ccc(C)cc3)S(=O)(=O)c3c(C)nn(C)c3C)sc2c1 | 55 | 0.5 | 0.3 | 68* | -8 | 48
CCC(NS(=O)(=O)c1ccc(OC)cc1)C(=O)NCCC1=CCCCC1 (stereo not given) | x | 0.7 | 0.7 | 34 | -3 | 31
CCOC(=O)c1cnc2c(C(F)(F)F)cccc2c1N1CCOCC1 | 2 | 0.3 | 0.5 | 50 | -1 | 68*
CCOC(=O)CN(C(=O)CSc1nnc(COc2ccc(OC)cc2)n1C)c1ccccc1 | 2 | 1.1 | 0.6 | 35 | -3 | -8
c1ccc(-c2nnc(SCc3nc4ccccc4[nH]3)n2Cc2ccco2)nc1 | 10 | 0.5 | 0.1 | 90* | 1 | 51*
Nc1ccc(Cc2nc3c(ccc4ccccc43)[nH]2)cc1 | x | 0.1 | 0.7 | 33 | 7 | 86*
Cc1ccc(C(=O)Nc2ccc(OCc3ccccc3)cc2)cc1[N+](=O)[O-] | x | 0.8 | 1 | -2 | -3 | 24
Cc1ccc(Nc2nnns2)cc1C | 2 | 0.6 | 0.7 | 34 | 10 | 40
c1csc(-c2nn3c(Cn4nnc5ccccc54)nnc3s2)c1 | -4 | 0.9 | 1.1 | -5 | -2 | 5
O=[n+]1c2c(n([O-])c3cc(Cl)ccc31)CCCC2 | x | 1 | 0.8 | 17 | 13 | 2
Cc1c(C(=O)NCc2ccccc2)oc2ccc(S(=O)(=O)N3CCCC3)cc12 | 17 | 1 | 0.7 | 33 | -5 | 4
CCOc1ccc(-n2ccnc2SCC(=O)Nc2nnc(C)s2)cc1 | -8 | 0.8 | 0.8 | 21 | -2 | 18
COC(=O)[C@H](C)NC(=O)Nc1ccc(C)c(C)c1 | -29 | 0.8 | 0.7 | 31 | 6 | 24
N#Cc1ccc(-c2ccc(Cl)cc2)nc1SCC(=O)c1cccc(Cl)c1 | x | 1 | 0.9 | 12 | -10 | 3
CCn1c(SCC(=O)Nc2ccc(OC)c(OC)c2)nnc1-c1cccs1 | -11 | 0.9 | 0.9 | 7 | -10 | 5
N#Cc1c(N)n(CCNC(=O)c2ccc(Cl)cc2)c2nc3ccccc3nc12 | x | 0.9 | 1 | -4 | 3 | 10
Cc1ccc(NCCC(=O)c2ccc(Br)cc2)cc1 | x | 0.2 | 0.8 | 16 | -1 | 79*
CC1CC(C)CN(CCOc2ccc(Cl)cc2Cl)C1 (stereo not given) | x | 0 | 0.9 | 7 | 40 | 98*
CSc1nnc(-c2ccccc2Cl)n1N | -1 | 1.2 | 1.3 | -27 | 8 | -21
CCOC(=O)c1csc(NC(=O)c2ccccc2)n1 | 20 | 0.3 | 0.6 | 43 | 19 | 74*
Cn1cc(S(=O)(=O)N2CCc3ccccc3C2)c(=O)n(C)c1=O | -16 | 0.8 | 1.2 | -16 | 0 | 20
Cc1cc(OCCCC(=O)N2CCCCC2)cc(C)c1Cl | 63* | 0.1 | 1 | -2 | 0 | 93*
CCOc1cc(C=O)ccc1OCCCN1C(=O)NC(C)(C)C1=O | x | 0.3 | 0.7 | 31 | -2 | 68*
